Source: ChEMBL document CHEMBL1154284, “Antioxidant effects of xanthohumol and functional impact on hepatic ischemia-reperfusion injury” (J Nat Prod, 2009)
Calls of active or inactive are those of the source. The calls are words filed in the database; no cut-off is given here.

Tests used:
[1] = Antioxidant activity assessed as superoxide radical anion scavenging activity after 100 secs by xanthine/xanthine oxidase method; assay type: functional
Procedure, shortened: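 Cell-free chemiluminescence: 1 mM xanthine with test solution (5–80 μM), reaction started by injecting 1 mM luminol and 0.5 U/mL xanthine oxidase (stock concentrations). Light read for 100 s at 37 °C; output as RLU or area under the curve, relative to solvent control (100%); n = 9.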

[2] = test system: HEK293; assay: Antioxidant activity in human HEK293 cells loaded with dihyfrofluresceindiacetate at 40 uM; assay type: functional
Procedure, shortened: (§1)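 HEK 293 cells grown to 85–90% confluency, pretreated 2 h with compound (40 μM) or NAC (1 mM); 20 μM dihydrofluorescein diacetate loaded during final 30 min at 37 °C in dark; washed, then 1 mM H2O2 for 20 min. Fluorescence ex 485/em 535 nm versus corresponding controls; mean ± SEM, n = 4.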

[3] = test system: HEK293; assay: Cytotoxicity against human HEK293 cells upto 10 to 300 uM after 3 hrs by MTT assay; assay type: cell-based; conditions: hek293, 3 h
Procedure, shortened: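 HEK 293 cells near 85–90% confluency exposed 3 h to 10–300 μM; MTT added, 1 h at 37 °C; formazan dissolved in DMSO and absorbance read at 550 nm.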

[4] = test system: Liver; assay: Inhibition of ischemic and reperfusion-induced of GSH activity in Sprague-Dawley rat hepatic tissue at 26.6 mM before ischemic period by DTNB reduction assay; assay type: functional, tissue-based; conditions: 2.26 mM, in the assay text read “2.26 mM” for “26.6 mM”
Procedure, shortened: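 Total glutathione in liver homogenate from perfused rat livers after cold ischemia/reperfusion, measured colorimetrically via DTNB reduction at 405 nm; normalized to Bradford protein; percent of untreated controls.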

[5] = test system: Liver; assay: Inhibition of ischemic and reperfusion-induced SOD activity in Sprague-Dawley rat hepatic tissue at 26.6 mM before ischemic period by pyragallol method; assay type: functional, tissue-based; conditions: 2.26 mM, in the assay text read “2.26 mM” for “26.6 mM”
Procedure, shortened: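 Perfused rat livers (portal-vein pretreatment before 6 h cold ischemia, 150 min reperfusion). Tissue SOD activity by pyrogallol autoxidation method (one unit inhibits autoxidation 50%), normalized to Bradford protein, expressed as percent of untreated controls; mean ± SEM, n = 3.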

[6] = test system: Liver; assay: Inhibition of ischemic and reperfusion-induced oxidative stress in Sprague-Dawley rat hepatic tissue at 26.6 mM before ischemic period assessed as decrease in 8-isoprostane level; assay type: functional, tissue-based; conditions: 2.26 mM, in the assay text read “2.26 mM” for “26.6 mM”
Procedure, shortened: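 Liver homogenates from perfused rat livers after cold ischemia/reperfusion; 8-isoprostane by competitive EIA with acetylcholinesterase conjugate, absorbance 412 nm; percent of untreated controls.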

[7] = Inhibition of TNF-alpha-induced NF-kappaB activation expressed in human HEK293 cells preincubated for 2 hrs before TNFalpha challenge by leuciferase reporter gene assay; assay type: cell-based
Procedure, shortened: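 HEK 293 cells transiently transfected (Ca2+-phosphate) with NF-κB-driven firefly luciferase plasmid, replated 1×10^5 cells/well, grown 16 h; preincubated 2 h with 5–60 μM, then 1 ng/mL TNF-α for 6 h; PDTC 50 μM positive control. Lysate luciferase read; solvent-treated = 100%; mean ± SEM, n = 3.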

[8] = biological target: RAC-alpha serine/threonine-protein kinase (Rattus norvegicus) (UniProt P47196); assay: Inhibition of AKt phosphorylation in Sprague-Dawley rat ischemic reperfusion treated hepatic tissue at 2.26 mM before ischemic period by Western blot analysis
Procedure, shortened: (§2)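 Rat livers given 2.26 mM or solvent via portal vein before 6 h cold ischemia and 150 min reperfusion. Western blot with antibodies to Bcl-xl or phospho-Akt (Ser-473, Thr-308), overnight at 4 °C, HRP secondary; β-actin loading control; densitometry; untreated livers as control; n = 3.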

[9] = biological target: Bcl-2-like protein 1 (Rattus norvegicus) (UniProt P53563); assay: Reduction of Bcl-xl level in Sprague-Dawley rat ischemic-reperfused hepatic tissue at 2.26 mM treated before ischemic period by Western blot analysis; assay type: functional; procedure, shortened: as §2
[10] = biological target: T1, Caspase-3 (Rattus norvegicus) (UniProt P55213); assay: Induction of caspase 3 in Sprague-Dawley rat ischemic-reperfused hepatic tissue assessed as generation of free fluorescent 7-amino-4-trifluoro-methylcoumarin at 2.26 mM treated before ischemic period
T1 sequence (whole entry): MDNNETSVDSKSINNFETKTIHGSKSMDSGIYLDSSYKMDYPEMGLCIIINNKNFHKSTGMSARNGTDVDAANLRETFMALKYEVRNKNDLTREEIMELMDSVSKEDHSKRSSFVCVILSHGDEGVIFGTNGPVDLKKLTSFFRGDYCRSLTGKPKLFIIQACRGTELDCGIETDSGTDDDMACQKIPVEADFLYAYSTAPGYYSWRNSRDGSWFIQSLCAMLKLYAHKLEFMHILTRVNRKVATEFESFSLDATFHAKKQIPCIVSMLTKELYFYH
Procedure, shortened: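 Isolated perfused rat livers (2.26 mM or solvent into portal vein, 6 h 4 °C cold ischemia, 150 min reperfusion). Tissue extracts incubated with Ac-DEVD-AFC; AFC fluorescence ex 385/em 505 nm; untreated livers set as 1; mean ± SEM, n = 3.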

[11] = test system: Liver; assay: Effect on ischemic and reperfusion-induced injury in Sprague-Dawley rat hepatic tissue at 2.26 mM before ischemic period assessed as ALT level; assay type: functional, tissue-based; conditions: Sprague-Dawely
Procedure, shortened: (§3)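 Male Sprague–Dawley rats (200–240 g) livers perfused with Krebs–Henseleit buffer pH 7.4, 37 °C; 2.26 mM compound or solvent injected via portal vein before 6 h cold ischemia at 4 °C; reperfused 150 min at 37 °C. Perfusate ALT, AST, LDH measured over time on clinical analyzer at 37 °C; mean ± SEM, n = 3.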

[12] = test system: Liver; assay: Effect on ischemic and reperfusion-induced injury in Sprague-Dawley rat hepatic tissue at 2.26 mM before ischemic period assessed as AST level; assay type: functional, tissue-based; conditions: Sprague-Dawely; procedure, shortened: as §3
[13] = test system: Liver; assay: Effect on ischemic and reperfusion-induced injury in Sprague-Dawley rat hepatic tissue at 2.26 mM before ischemic period assessed as LDH level; assay type: functional, tissue-based; conditions: Sprague-Dawely; procedure, shortened: as §3
[14] = test system: HEK293; assay: Antioxidant activity in human HEK293 cells loaded with dihyfrofluresceindiacetate at 1 mM; assay type: functional; procedure, shortened: as §1
[15] = species: Rattus norvegicus; assay: Inhibition of ischemia-reperfusion-induced NF-kappaB binding activity in Sprague-Dawley rat liver at 2.26 mM treated prior to ischemic reperfusion by EMSA

Bcl-2-like protein 1 (Rattus norvegicus), sequence (P53563 whole entry, the tested form may be a part): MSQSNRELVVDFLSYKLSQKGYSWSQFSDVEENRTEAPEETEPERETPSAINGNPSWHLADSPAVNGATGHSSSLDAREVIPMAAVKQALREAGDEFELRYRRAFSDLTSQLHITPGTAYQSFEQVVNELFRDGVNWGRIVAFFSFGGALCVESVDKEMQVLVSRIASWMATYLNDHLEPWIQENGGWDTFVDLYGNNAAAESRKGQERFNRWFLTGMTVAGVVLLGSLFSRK
RAC-alpha serine/threonine-protein kinase (Rattus norvegicus), sequence (P47196 whole entry, the tested form may be a part): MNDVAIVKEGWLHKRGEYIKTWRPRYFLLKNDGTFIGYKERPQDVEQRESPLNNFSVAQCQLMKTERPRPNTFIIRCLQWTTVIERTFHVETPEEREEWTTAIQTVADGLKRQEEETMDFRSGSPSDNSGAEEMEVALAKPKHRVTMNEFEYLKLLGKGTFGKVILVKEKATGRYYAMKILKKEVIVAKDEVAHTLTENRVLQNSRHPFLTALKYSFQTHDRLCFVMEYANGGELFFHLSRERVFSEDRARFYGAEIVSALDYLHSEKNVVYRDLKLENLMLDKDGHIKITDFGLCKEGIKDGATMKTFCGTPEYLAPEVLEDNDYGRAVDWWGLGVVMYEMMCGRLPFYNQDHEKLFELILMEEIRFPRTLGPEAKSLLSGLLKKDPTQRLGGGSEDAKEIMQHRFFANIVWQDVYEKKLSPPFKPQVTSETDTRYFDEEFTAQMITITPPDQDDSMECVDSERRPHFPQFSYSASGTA

## COc1cc(O)c(CC=C(C)C)c(O)c1C(=O)/C=C/c1ccc(O)cc1 [XANTHOHUMOL]
[1]
  IC50: 15 µM
[2]
  Activity: 71.9%
[3]
  Activity: Non-toxic
[4]
  inhibition: Active
[5]
  inhibition: Active
[6]
  inhibition: Active
[7]
  IC50: 35 µM
[8]
  inhibition: Active
[9]
  Activity: Active
[10]
  Activity: Active
[11]
  Activity: inactive
[12]
  Activity: inactive
[13]
  Activity: inactive
[14]
  Activity: 46.2%
[15]
  inhibition: Active
